# High-throughput results deposited in PubChem by The Scripps Research Institute Molecular Screening Center.
# LYPLA1 inh: LYPLA1 inhibitors, primary screen, counter-screen for PME1 inhibitor project, biochemical, fluorescence polarization, FP-Rh probe ABPP; recombinant LYPLA1; Acyl-protein thioesterase 1 (Homo sapiens), O75608; AID 2174, 2009; 320,000 compounds, 0.16% hits; inhibition, % at 5.9 µM;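 active = inhibition above the mean of all tested compounds plus 3 SD, set per campaign, cut at about 14% in these data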;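 note: inhibitors block serine hydrolase probe labeling of LYPLA1 so polarization falls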
# Target sequence (O75608 whole entry, looked up): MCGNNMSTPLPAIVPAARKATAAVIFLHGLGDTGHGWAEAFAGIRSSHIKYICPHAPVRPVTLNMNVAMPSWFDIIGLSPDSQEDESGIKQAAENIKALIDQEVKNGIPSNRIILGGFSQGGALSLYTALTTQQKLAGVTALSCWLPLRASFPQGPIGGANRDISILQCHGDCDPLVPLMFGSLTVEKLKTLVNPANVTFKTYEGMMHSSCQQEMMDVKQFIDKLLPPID
# proCasp3 act: activators of human procaspase-3 D3A mutant, primary screen, biochemical, absorbance, PC-3 D3A mutant, single concentration; recombinant procaspase-3 D3A, Ac-DEVD-pNA absorbance 405 nm; 330,000 compounds, 0.11% hits; activation, % at 8.5 µM; Caspase-3 (Homo sapiens), P42574;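 active = activation above the mean of all tested compounds plus 3 SD, cut at about 21% in these data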
#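 Assay system – Procaspase-3 D3A mutant, all three cleavage aspartates alanine · Controls – DMSO-only low control, 5 µM PC-3 D3A high control · Schedule – 1 h compound preincubation, 2 h substrate hydrolysis at 25 °C · Signal – 405 nm absorbance of p-nitroaniline, reads at 0 and 120 min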
# PREPL inh: PREPL enzyme inhibitors, primary screen, biochemical, fluorescence polarization. recombinant PREPL, fluorescence polarization activity-based probe. inhibition, % at 5.96 µM. 320,000 compounds, 0.68% hits. Prolyl endopeptidase-like (Homo sapiens), Q4J6C6. AID 2751, 2010; in the data active = inhibition above about 43%
# proCasp7 act: procaspase-7 activators, primary screen, counter-screen for procaspase-3 activator project, biochemical, absorbance, HTS, human; Caspase-7 (Homo sapiens), P55210; recombinant procaspase-7, Ac-DEVD-pNA absorbance 405 nm; D23A/D198A/D206A triple mutant, cannot self-cleave; scale: DMSO 0, 5 µM enzyme 100; activation, % at 8.5 µM; 330,000 compounds, 0.093% hits; AID 463210, 2010;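 active = percent activation above the screen-wide mean plus 3 SD, cut at about 25% in these data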
# Target sequence (P55210 whole entry D23A/D198A/D206A): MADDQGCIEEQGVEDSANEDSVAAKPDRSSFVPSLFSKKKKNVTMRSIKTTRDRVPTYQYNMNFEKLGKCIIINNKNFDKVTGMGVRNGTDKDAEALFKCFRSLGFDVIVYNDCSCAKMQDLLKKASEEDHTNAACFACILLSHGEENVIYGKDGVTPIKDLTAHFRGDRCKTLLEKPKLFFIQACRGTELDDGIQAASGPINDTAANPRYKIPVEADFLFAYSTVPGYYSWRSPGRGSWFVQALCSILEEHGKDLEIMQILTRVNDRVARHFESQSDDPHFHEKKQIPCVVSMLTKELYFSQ
#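 System: Uncleavable procaspase-7 mutant enzyme; Amount: 2 µM procaspase-7 mutant as dispensed; Schedule: 1 h compound preincubation, 2 h substrate cleavage, 25 °C; Measured by: 405 nm absorbance of p-nitroaniline; Evaluation: percent activation from buffer-corrected 0–120 min absorbance change; Control set: low DMSO alone, high DMSO plus 5 µM PC-7.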
# LYPLA2 counter: LYPLA2 inhibitors, primary screen, counter-screen for PME1 inhibitor project, biochemical, fluorescence polarization, FP-Rh probe ABPP; 320,000 compounds, 0.38% hits; Acyl-protein thioesterase 2 (Homo sapiens), O95372; recombinant LYPLA2; inhibition, % at 5.9 µM;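 active = inhibition above the screen-wide mean plus 3 SD, limit set per campaign, cut at about 26% in these data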
# Hits are given with their value; n = inactive; x = no result given. A selection: hits, their analogues and other compounds. The true share with any hit is near 1.1%.
SMILES,LYPLA1 inh,proCasp3 act,PREPL inh,proCasp7 act,LYPLA2 counter
CC1(C)Cc2c(c(N3CCCC3)nc3sc4c(N5CCN(CCO)CC5)ncnc4c23)CO1,n,n,48,n,n
COc1ccccc1CN1CC(C(=O)NCCSc2nnnn2C)CCC1=O (stereo not drawn),n,n,n,n,n
O=C(O)c1ccc(N/N=C/c2ccc(OC(=O)c3ccccc3Cl)cc2)cc1,n,n,n,n,26
COc1ccc(-n2nc(C(=O)NCC(=O)N3CCN(c4ccccc4)CC3)c3ccccc3c2=O)c(OC)c1,n,n,n,n,n
CC(C)=C1SC(N2CCN(c3cccc(C(F)(F)F)c3)CC2)=NC1=O,n,n,n,n,n
COc1cc(NC(=O)CN2C(=O)NC(C)(c3ccccc3)C2=O)c(C)cc1[N+](=O)[O-] (stereo not drawn),n,n,n,n,n
Cc1ccc(S(=O)(=O)N2CCN(C(=O)Cc3c(F)cccc3Cl)CC2)cc1,n,n,n,n,n
CCOc1cc(/C=N/Nc2nc(N3CCCC3)nc(N3CCCC3)n2)ccc1O,n,n,n,n,n
Cc1ccc2c(c1)c1c(n2CC(O)CNC(CO)(CO)CO)CCCC1 (stereo not drawn),n,n,n,n,n
CN1CCc2c(sc3c2C(=O)NC(c2cccc(OC(=O)c4cccs4)c2)N3)C1 (stereo not drawn),n,n,52,n,n
CCN1CCN(c2nc3c(c(=O)n(C)c(=O)n3C)n2Cc2cccc3ccccc23)CC1,n,n,46,n,n
Cc1cccc(N2CCN(C(=O)C3CCN(c4ncnc5c4nc4n5CCCCC4)CC3)CC2)c1C,n,n,n,n,n
Cc1cccc(NC(=O)CCC(=O)OCC(=O)c2ccc(Oc3ccc([N+](=O)[O-])cc3)cc2)c1,n,n,n,n,31
CCc1ccc(Nc2n[n+](-c3ccccc3)c(-c3ccc(OCc4ccccc4)cc3)s2)cc1,n,n,n,n,n
C/C(=N\Nc1nc(-c2ccccn2)nc2ccccc12)c1ccc(F)cc1,n,n,n,n,n
COc1ccc(N2CCc3c(C)nc4c(OC)cc(OC)cc4c32)c(OC)c1,n,n,48,n,n
O=C1c2ccccc2C(=O)c2c(Nc3ccc(CCO)cc3)ccc(O)c21,n,n,n,n,27
CC1CC1C(=O)OCC(=O)N(C)CC(=O)Nc1ccc(F)cc1 (stereo not drawn),x,n,n,n,x
CC(=O)c1ccc(N2CCN(C(=S)Nc3ccc(Oc4ccccc4)cc3)CC2)cc1,n,n,n,n,32
Brc1ccc(-c2csc(N3CCC(c4ccccc4)C3)n2)cc1 (stereo not drawn),n,34,n,n,n
COc1ccc(C(=O)O/N=C(/c2ccccc2)c2ccncc2)cc1,n,n,87,n,n
CCOc1cccc(/C=N/Nc2nc(N3CCCC3)nc(N3CCCC3)n2)c1O,n,n,50,n,n
COc1ccc(N(CC2CO2)S(=O)(=O)c2ccc(C)cc2)cc1 (stereo not drawn),n,n,n,n,n
O=C(COc1ccccc1[N+](=O)[O-])N/N=C/c1ccc(OC(=O)c2ccco2)cc1,n,n,62,n,n
CC(=O)c1c(-c2ccccc2)c2cc([N+](=O)[O-])ccc2[nH]c1=O,n,n,n,n,n
SMILES,LYPLA1 inh,proCasp3 act,PREPL inh,proCasp7 act,LYPLA2 counter
CCC(=NCc1ccc(Cl)c(Cl)c1)c1nc(-c2ccco2)oc1O,n,n,74,n,n
CC(=O)Nc1cc(C(=O)CSc2nnc(C3CC3)n2C2CC2)ccc1O,n,n,n,n,n
Cc1cc(C)c(Nc2cc(S(=O)(=O)O)c(N)c3c2C(=O)c2ccccc2C3=O)c(C)c1,55,n,57,n,27
O=C(O)/C=C\C(=O)Nc1ccc(N2CCN(c3ccc(Cl)c(Cl)c3)CC2)cc1,n,n,44,n,n
CCOc1cc(/C=C2/C(=O)N(c3ccccc3)N=C2C)ccc1OC(=O)c1ccco1,n,n,46,n,n
O=C1NC[C@@H](c2ccccc2)OC(=O)[C@@H](Cc2ccc(F)cc2)CC/C=C/C[C@@H]1CC(=O)N(CCO)Cc1ccccc1,x,n,n,n,x
NC(=O)C1CCN(CC(=O)Nc2nccs2)CC1,n,n,n,n,n
O=C(CCS(=O)(=O)c1ccc(F)cc1)Nc1ccc(N2CCN(Cc3ccccc3)CC2)cc1,n,n,n,n,n
Cc1cc(C(=O)NNC(=O)c2ccccc2[N+](=O)[O-])c(C)o1,n,n,n,n,n
CC(=O)c1ccc(NC(=O)C(C)N2CCN(C/C=C/c3ccccc3)CC2)cc1 (stereo not drawn),n,n,n,n,n
Cc1c(Cl)ccc(S(=O)(=O)NCCN2CCOCC2)c1Cl,n,n,n,n,n
O=C(O)c1ccccc1Nc1ccc([N+](=O)[O-])cc1C(=O)O,n,n,n,n,n
Cc1cc(C)nc(Nc2ccc(N3CCCC3)cc2)n1,n,n,44,n,n
Cc1ccc(N/N=C2\CS(=O)(=O)N(C)c3ccsc32)cc1,n,n,72,n,n
Cc1ccc(CN2C(=O)N/C(=C\c3ccc(-c4ccc(C(=O)O)cc4C)o3)C2=O)cc1,n,n,78,n,n
CCN1CCN(c2nc3c(c(=O)[nH]c(=O)n3C)n2CCSc2nc3ccccc3s2)CC1,n,n,n,n,n
Cc1ccc(S(=O)(=O)N2CCOCC2)cc1C(=O)N1CCC(Cc2ccccc2)CC1,n,n,n,n,n
CCCCCNc1nc(-c2ccccc2)cs1,n,n,70,n,n
COc1cc2c(cc1NC(=S)Nc1cccc(C)c1)oc1ccccc12,n,n,44,n,n
COc1ccc(CN(C)CC(=O)c2c(N)n(Cc3ccccc3)c(=O)n(C)c2=O)c(OC)c1,n,n,47,n,n
COc1cc(/C=N/NC(=O)COc2ccccc2[N+](=O)[O-])ccc1OC(=O)c1ccco1,n,n,101,n,n
C[C@H](CO)N1C[C@H](C)[C@@H](CN(C)S(C)(=O)=O)Oc2ccc(NC(=O)CCN3CCOCC3)cc2C1=O,x,n,n,27,x
C=CC[C@@H]1C=C(C)C[C@H](C)C[C@H](OC)[C@H]2O[C@@](O)(C(=O)C(=O)N3CCCC[C@H]3C(=O)O[C@H](/C(C)=C/[C@@H]3CC[C@@H](O)[C@H](OC)C3)[C@H](C)[C@@H](O)CC1=O)[C@H](C)C[C@@H]2OC,n,n,55,n,n
O=C1c2cccc(OCC(=O)N3N=C(c4cccs4)CC3c3ccc(F)cc3)c2CCN1Cc1cccnc1 (stereo not drawn),n,n,n,n,38
O=C(NCCCC1CCCC1)C1CCC(=O)N(Cc2cccc(F)c2)C1 (stereo not drawn),n,n,n,n,n
